Most compounds without a hit are left out; they make up all but 3% or so of the library.
SIRT5 inh: blocks human SIRT5 desuccinylation of peptide. Purified SirT5, succinyl-peptide AMC, trypsin-coupled fluorescence. 1.1% of 330,000 active. inhibition, % at 15 µM; in the data active = inhibition above about 15%; inconclusive = no clear call, values can overlap the other calls
Target sequence (Q9NXA8 whole entry, looked up): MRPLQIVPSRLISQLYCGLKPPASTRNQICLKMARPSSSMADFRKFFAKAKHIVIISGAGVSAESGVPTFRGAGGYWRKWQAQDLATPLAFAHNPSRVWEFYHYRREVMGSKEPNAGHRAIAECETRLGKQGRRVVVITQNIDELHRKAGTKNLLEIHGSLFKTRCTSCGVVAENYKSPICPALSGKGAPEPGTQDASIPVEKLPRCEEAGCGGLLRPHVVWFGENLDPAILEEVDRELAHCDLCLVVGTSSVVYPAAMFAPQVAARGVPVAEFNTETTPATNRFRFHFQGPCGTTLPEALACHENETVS
rRNA inh HTS: inhibits bacterial ribosomal RNA function over humanized ribosomes. E. coli WT GFP vs humanized-ribosome RFP mutants, fluorescence, 24 h; stronger effect = lower value; DMSO median 0, no signal -100. GFP signal change (wild-type ribosome), % (concentration not given with the values). 1.6% of 350,000 active. AID 720706;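 active = significant combined selectivity score with lowered wild-type GFP, culture density cut under 30%, mutant RFP and density less affected; inactive = any of these conditions unmet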
PGC1a acetyl inh: lowers PGC1a acetylation signal in U2OS cells | AlphaScreen anti-acetyl-lysine; with virally co-expressed GCN5 acetyltransferase | inhibition, % at 15.6 µM | 0.17% of 350,000 active | AID 651687;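 active = every replicate shows inhibition of at least 40%; inconclusive = mean inhibition at least 40% but some replicate below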;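 note: 0% = neutral control wells and 100% = positive control wells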
Cneo AK release: Cryptococcus neoformans lysis via adenylate kinase release. 0.2% of 360,000 active. lysis activity, % at 15 µM. C. neoformans lysis, adenylate kinase release luminescence, 4 h; normalised: neutral wells 0, clomiphene wells 100. AID 651654;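 active = mean lysis activity across replicates of at least 80%, whatever share of replicates individually reach that level; inactive = mean lysis activity below 80%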
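Material: C. neoformans cells; Schedule: 4 h static compound exposure, 37 °C, read 1 h post-reagent; Measured by: adenylate kinase release luminescence; Read-out: signal increase indicating cell lysis; Controls: Clomiphene as positive lysis control.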
Statin myotox sup: protects C2C12 myotubes from simvastatin toxicity. rescue of ATP level, % at 7.49 µM. AID 602340. 0.78% of 330,000 active. ATP luminescence, 48 h; scaled: DMSO 0, geranylgeraniol control 100;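 active = mean ATP rescue above about 67%, or every replicate alone reaching that limit, limit read from the data, passing the limit was not always enough; inconclusive = no clear call, values can overlap the other calls; inactive = mean under the limit and some replicate under it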;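 note: myotubes were challenged with 10 µM simvastatin during compound exposure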
S100A4 inh HTS: blocks human S100A4 binding to myosin IIA peptide | P26447 | S100A4/TAMRA-MyoIIA peptide fluorescence polarization | inhibition, % at 10.7 µM | 0.14% of 360,000 active;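 active = mean inhibition of at least 70% across replicates, with every replicate also reaching that level; inconclusive = mean inhibition reaches 70% but some replicates fall short; inactive = mean inhibition below 70%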
Target sequence (P26447 whole entry, looked up): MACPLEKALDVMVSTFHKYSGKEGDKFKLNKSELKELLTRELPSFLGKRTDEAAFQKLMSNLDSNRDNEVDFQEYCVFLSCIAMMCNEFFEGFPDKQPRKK
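Test system: S100A4 monomer protein; Medium: HEPES pH 7.2 with CaCl2, KCl, NaCl, DTT, Triton; Probe or stimulus: TAMRA-labelled myosin IIA heavy-chain peptide probe, 5 nM; Doses: one dose per compound; Times: polarization read 5 min after assay mix addition, stable 5–60 min; Benchmarks: neutral control DMSO, positive control TFP.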
Active calls of the source: *; ? = inconclusive; · = no result shown.

SMILES	SIRT5 inh	rRNA inh HTS	PGC1a acetyl inh	Cneo AK release	Statin myotox sup	S100A4 inh HTS
O=C(NCCCO)c1ccc2nc(-c3ccco3)c(-c3ccco3)nc2c1	15*	2	·	·	-7	-7
COc1ccc(NC(=O)Nc2ccc3c(c2)C(=O)N([C@@H](C)CO)C[C@H](C)[C@H](CN(C)C(=O)c2ccccc2)OCCCC[C@H](C)O3)cc1	2	0	9	54	37	3
O=C(/C=C\c1ccccc1OC(=O)c1ccccc1F)c1cc2ccccc2o1	-6	-23*	-9	-3	7	-4
COc1ccc(-c2ccccc2)cc1NC(=O)C1(C)CCN1C(=O)C(C)C (stereo not drawn)	22*	-23	2	-1	-2	4
Cc1ccc(-n2c([C@@H]3C[C@H]3c3ccccc3)n[nH]c2=S)cc1	1	-1	5	·	1	0
O=C(NCC1CCCO1)c1ccc(Cl)c(F)c1F (stereo not drawn)	·	·	-7	0	84*	·
Cc1cccc2c1cnn2C(=O)Nc1ccc(Br)cc1F	-2	-9	3	-1	99*	-2
COc1ccc(-c2nc3ccc(C)cn3c2CC2CCCCC2)cc1OC	-1	-29*	-33	17	-2	-4
C/C=C/c1ccc2c(c1)O[C@@H](CN(C)Cc1ccc(F)cc1)[C@H](C)CN([C@H](C)CO)S2(=O)=O	16*	·	-7	8	-47	-1
COC(=O)c1ccc(N2NC(=O)/C(=C/c3ccc(-c4ccc(Cl)c(C(=O)O)c4)o3)C2=O)cc1	23*	15	8	·	9	12
CCOC(=O)c1c(C)[nH]c(C)c1C(=O)COC(=O)c1cc2ccccc2cc1OC	·	·	-7	1	·	·
COc1ccc(OC)c(NC(=O)Nc2c(O)ccc3ccccc23)c1	-4	-27*	·	-2	6	-3
COc1ccc(S(=O)(=O)NC(CC(=O)NCc2ccc3c(c2)OCO3)c2ccco2)cc1 (stereo not drawn)	·	·	5	0	117*	·
Nn1c(SCC(=O)Nc2ccc(S(=O)(=O)N3CCCC3)cc2)nnc1C(F)(F)F	·	·	15	-2	107*	·
COc1cc([N+](=O)[O-])ccc1NC(=S)NNC(=O)CCC(=O)Nc1ccccc1Cl	-3	-17*	5	-6	-2	4
Cc1cccc(NC(=O)C2CCCCN2S(=O)(=O)c2ccccc2)c1C (stereo not drawn)	-1	-11	-2	0	0	0
COc1cc(CNCc2ccccn2)ccc1OCc1c(Cl)cccc1Cl	-2	-46*	7	0	-12	0
Cc1noc(C)c1NC(=O)N(C)C[C@@H]1Oc2c(NC(=O)CCCCCC(=O)Nc3ccccc3N)cccc2C(=O)N([C@@H](C)CO)C[C@H]1C	-4	2	2	·	·	-5
Cc1ccc(S(=O)(=O)N(C)C[C@H]2OCCCC[C@@H](C)Oc3ccc(NS(=O)(=O)c4ccccc4)cc3C(=O)N([C@H](C)CO)C[C@H]2C)cc1	19*	0	-18	-4	-19	0
C[C@@H]1CN([C@@H](C)CO)C(=O)c2cc(NS(=O)(=O)c3cccs3)ccc2O[C@H]1CN(C)C(=O)NC1CCCCC1	·	-3	·	·	·	·
CC1CN(S(=O)(=O)c2ccc(CN3C(=O)c4cccnc4C3=O)cc2)c2ccccc2O1 (stereo not drawn)	0	5	2	1	4	16
COc1ccc(NC(=O)Nc2ccc3c(c2)CC(=O)N([C@@H](C)CO)C[C@H](C)[C@H](CN(C)Cc2ccc(Oc4ccccc4)cc2)O3)cc1	2	-1	-8	-1	12	7
Nc1ccc(-c2nc3ccc(N)cc3[nH]2)cc1	-15	-16	·	·	·	6
